Experimental data collected from several papers.
Each line is one published result; the experiments were not run side by side.
Cell line: HepG2
Read-out: cell growth or viability

SMILES | technique | tested at | time | quantity | value
CC(=O)O[C@H]1C(=O)[C@@]2(C)[C@H]([C@H](OC(=O)c3ccccc3)[C@]3(O)C[C@H](OC(=O)[C@H](O)[C@@H](NC(=O)c4ccccc4)c4ccccc4)C(C)=C1C3(C)C)[C@]1(OC(C)=O)CO[C@@H]1C[C@@H]2O | MTT |  |  | IC50 | 4.75 µM
COc1ccc(NC(=O)c2c(Nc3ccccc3)sc(C#N)c2NC(=O)CNc2ccc(OC)c(OC)c2)cc1 | SRB | 1 nM | 48 h | viability | 100%
CCn1cc(-c2nc(C)no2)c(=O)c2cc(F)c(N3CCCC(C)C3)cc21 (stereo not shown) | ATP luminescence |  | 48 h | EC50 | > 40 µM
CC(=O)Nc1cccc(-n2c(=O)n(C3CC3)c(=O)c3c(Nc4ccc(I)cc4F)n(C)c(=O)c(C)c32)c1 | resazurin | 6.25 nM | 72 h | viability | 68%
CCOC(=O)c1ccc(-n2c(-c3ccc(C)cc3)cc(-c3ccc(O)cc3)c(C#N)c2=O)cc1 | MTT | 3.125 µM | 24 h | viability | 88%
O=C(CN1C(=O)/C(=C/c2ccncc2)SC1=S)Nc1ccccc1 | MTT | 10 µM |  | inhibition | 11.8%
CCOC(=O)c1ccc(-n2c(C)cc(/C=C/c3ccc(OC)cc3)c(C#N)c2=O)cc1 | MTT | 25 µM | 24 h | viability | 72.6%
Clc1ccc(-c2nc3ccccc3n2Cc2ccccc2)cc1Cl | MTT |  |  | IC50 | 49.9 µM
Cc1cc(=O)oc2ccc(-c3cc(-c4cccc(Cl)c4)nc(N)n3)c(O)c12 | MTT | 128 µg/mL | 72 h | inhibition | 31%
c1cncc(-c2nc3ccccc3[nH]2)c1 | MTT |  | 48 h | IC50 | 70.6 µM
COc1ccc(NC(=O)c2c(Nc3ccccc3)sc(C(=O)NN=Cc3ccc(Cl)cc3)c2NC(C)=O)cc1 | SRB | 100 µM | 48 h | viability | 52.6%
Cc1cc(=O)oc2ccc(-c3cc(-c4cccs4)nc(N)n3)c(O)c12 | MTT | 2 µg/mL | 72 h | inhibition | 0%
COc1cccc(/C=C2\SC(=S)N(CC(=O)Nc3ccccc3)C2=O)c1 | MTT | 10 µM |  | inhibition | 13.9%
Cc1cc(=O)oc2ccc(-c3cc(-c4ccccc4)nc(N)n3)c(O)c12 | MTT | 8 µg/mL | 72 h | inhibition | 0%
CCOc1cc(-c2nc3ccc(C)cc3[nH]2)ccc1O | MTT |  | 48 h | IC50 | 77.1 µM
CCOC(=O)c1ccc(-n2c(N)c(C#N)c(CC#N)c(C#N)c2=O)cc1 | MTT | 100 µM | 24 h | viability | 24.5%
O=C(CN1C(=O)/C(=C/c2cccc([N+](=O)[O-])c2)SC1=S)Nc1ccccc1 | MTT | 10 µM |  | inhibition | 24.2%
CC(C)(CO)Cn1nc(-c2ccc3nc(OCC(F)(F)F)ccc3c2)c2c(N)ncnc21 |  |  |  | GI50 | > 10 µM
CSc1ccc(-c2nc3ccc(C)cc3[nH]2)cc1 | MTT |  | 48 h | IC50 | > 100 µM
CCCC1CCN(c2cc3c(cc2F)c(=O)c(C(=O)OCC)cn3CC)CC1 | ATP luminescence |  | 48 h | EC50 | > 40 µM

SMILES | technique | tested at | time | quantity | value
Cc1cc(=O)oc2ccc(-c3cc(-c4ccc(Cl)cc4)nc(N)n3)c(O)c12 | MTT | 128 µg/mL | 72 h | inhibition | 87%
COc1ccccc1/C=C1\SC(=S)N(CC(=O)Nc2ccccc2)C1=O | MTT | 10 µM |  | inhibition | 25.6%
CN1CCN(C/C=N/NC(=O)Nc2cc3c(Nc4ccc(F)c(Cl)c4)ncnc3cc2O[C@H]2CCOC2)CC1 | MTT |  | 72 h | IC50 | 3.28 µM
CCOC(=O)c1ccc(-n2c(C)cc(C)c(C#N)c2=O)cc1 | MTT | 100 µM | 24 h | viability | 36.4%
COc1ccc(NC(=O)c2c(Nc3ccccc3)sc(C#N)c2NC(=O)CNc2ccccc2)cc1 | SRB | 0.1 µM | 48 h | viability | 82.4%
COc1cccc(NC(=O)CN2C(=O)/C(=C/c3cccs3)SC2=S)c1 | MTT | 10 µM |  | inhibition | 12.2%
CCn1cc(-c2nc(C)no2)c(=O)c2cc(F)c(N3CCC(F)(F)CC3)cc21 | ATP luminescence |  | 48 h | EC50 | > 40 µM
CCOC(=O)c1ccc(-n2c(C)cc(/C=C/c3ccc(OCC)cc3)c(C#N)c2=O)cc1 | MTT | 1.56 µM | 24 h | viability | 100%
COc1ccc(NC(=O)c2c(Nc3ccccc3)sc(C(=O)NN=Cc3ccc(OC)c(O)c3)c2NC(C)=O)cc1 | SRB | 10 µM | 48 h | viability | 31.6%
C[C@H]1[C@@H](CC(=O)NCC(=O)N[C@@H](CC(=O)NC(C)(C)C)C(=O)NCCNC(=O)c2cc(-c3ccccc3F)ccc2F)O[C@@H]2O[C@@]3(C)CC[C@H]4[C@H](C)CC[C@@H]1[C@@]24OO3 | ATP luminescence |  | 72 h | EC50 | 5.8 µM
CCOC(=O)c1ccc(N2C(N)=C(C#N)C3(C(=O)Nc4ccccc43)C(C#N)=C2O)cc1 (stereo not shown) | MTT | 6.25 µM | 24 h | viability | 61.3%
c1ccc2c(-c3nc4ccccc4[nH]3)c3ccccc3cc2c1 | MTT |  | 48 h | IC50 | 9.79 µM
COc1ccc(NC(=O)c2c(Nc3ccccc3)sc(C#N)c2NC(=O)CNc2ccc(Br)cc2)cc1 | SRB | 10 µM | 48 h | viability | 46.2%
Cc1cc(Nc2ccc(C(=O)N/N=C/c3cccs3)cc2)c2cccc(O)c2n1 | MTT | 20 µM |  | inhibition | 49%
COc1ccc(NC(=O)c2c(Nc3ccccc3)sc(C#N)c2NC(=O)CNc2ccc([N+](=O)[O-])cc2)cc1 | SRB | 0.1 µM | 48 h | viability | 75.2%
CCOC(=O)c1ccc(NC(=O)C2=C3C(=Nc4ccccc43)NC2=O)cc1 | MTT | 1.56 µM | 24 h | viability | 100%
COc1ccc(NC(=O)c2c(Nc3ccccc3)sc(C(=O)NN=Cc3cc(OC)c(OC)c(OC)c3)c2NC(C)=O)cc1 | SRB | 1 nM | 48 h | viability | 97.3%
CCn1cc(C(N)=O)c(=O)c2cc(F)c(N3CCC(C)CC3)cc21 | ATP luminescence |  | 48 h | EC50 | > 40 µM
COc1ccc(NC(=O)c2c(Nc3ccccc3)sc(C#N)c2NC(=O)CNc2ccccc2Cl)cc1 | SRB | 0.1 µM | 48 h | viability | 95.7%
Clc1ccc(-c2nc3ccccc3[nH]2)cc1Cl | MTT |  | 48 h | IC50 | 7.45 µM
